In ChEMBL document CHEMBL2040727, “Substituted thiazoles VI. Synthesis and antitumor activity of new 2-acetamido- and 2 or 3-propanamido-thiazole analogs” (2012):

What was measured:
Format in all cases: functional
HL-60(TB) = assay: Growth inhibition of human HL-60(TB) cells at 10 uM after 48 hrs by coulter counter analysis; conditions: HL-60, 48 h, read-out: GI
How it was run: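 Cells grown in RPMI 1640 with 10% FBS. Compound was dissolved in DMSO and diluted in PBS (under 1% DMSO final), then added in duplicate wells to culture at 6 × 10⁴ cells/ml. PBS/DMSO vehicle controls were included. Incubated at 37 °C, humidified 5% CO₂, for 48 h. Cells were diluted 10-fold in saline and Coulter-counted. Single-dose NCI-60 screen, read as percent growth inhibition.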

K562 = assay: Growth inhibition of human K562 cells at 10 uM after 48 hrs by coulter counter analysis; conditions: K562, 48 h, read-out: GI
How it was run: (§1)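 Single-dose NCI 60-line panel screen of test compounds. Cells grown in RPMI 1640 with 10% FBS. Compounds dissolved in DMSO, then diluted in phosphate buffer saline (final DMSO below 1%). Wells run in duplicate at 6 × 10⁴ cells/ml. Controls held PBS and DMSO at matching dilutions. Incubation 48 h at 37 °C under humidified 5% CO2. Cells diluted tenfold in saline and counted by Coulter counter. Percent growth inhibition taken from mean-graph of treated-cell growth.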

MOLT-4 = assay: Growth inhibition of human MOLT4 cells at 10 uM after 48 hrs by coulter counter analysis; conditions: MOLT-4, 48 h, read-out: GI; how it was run: as §1
RPMI-8226 = assay: Growth inhibition of human RPMI8226 cells at 10 uM after 48 hrs by coulter counter analysis; conditions: RPMI-8226, 48 h, read-out: GI; how it was run: as §1
SR = assay: Growth inhibition of human SR cells at 10 uM after 48 hrs by coulter counter analysis; conditions: read-out: GI
How it was run: (§2)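 Single-dose screen in the NCI 60 cell line panel. Cells grown in RPMI 1640 with 10% FBS. Compounds dissolved in DMSO and diluted in phosphate buffered saline, final DMSO under 1%. Duplicate wells seeded from culture at 6 × 10⁴ cells/ml. Incubated 48 h at 37 °C, humidified, 5% CO2. Cells diluted tenfold in saline and Coulter-counted. Percent growth inhibition computed against PBS/DMSO controls.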

A549 = assay: Growth inhibition of human A549/ATCC cells at 10 uM after 48 hrs by coulter counter analysis; conditions: A549, 48 h, read-out: GI; how it was run: as §1
HOP-92 = assay: Growth inhibition of human HOP92 cells at 10 uM after 48 hrs by coulter counter analysis; conditions: HOP-92, 48 h, read-out: GI; how it was run: as §1
NCI-H23 = assay: Growth inhibition of human NCI-H23 cells at 10 uM after 48 hrs by coulter counter analysis; conditions: NCI-H23, 48 h, read-out: GI; how it was run: as §1
NCI-H322M = assay: Growth inhibition of human NCI-H322M cells at 10 uM after 48 hrs by coulter counter analysis; conditions: read-out: GI; how it was run: as §1
NCI-H460 = assay: Growth inhibition of human NCI-H460 cells at 10 uM after 48 hrs by coulter counter analysis; conditions: NCI-H460, 48 h, read-out: GI; how it was run: as §1
HCC 2998 = assay: Growth inhibition of human HCC2998 cells at 10 uM after 48 hrs by coulter counter analysis; conditions: HCC 2998, 48 h, read-out: GI; how it was run: as §1
HCT-116 = assay: Growth inhibition of human HCT116 cells at 10 uM after 48 hrs by coulter counter analysis; conditions: HCT-116, 48 h, read-out: GI; how it was run: as §1
HCT-15 = assay: Growth inhibition of human HCT15 cells at 10 uM after 48 hrs by coulter counter analysis; conditions: HCT-15, 48 h, read-out: GI; how it was run: as §1
HT-29 = assay: Growth inhibition of human HT-29 cells at 10 uM after 48 hrs by coulter counter analysis; conditions: HT-29, 48 h, read-out: GI; how it was run: as §1
KM12 = assay: Growth inhibition of human KM12 cells at 10 uM after 48 hrs by coulter counter analysis; conditions: KM12, 48 h, read-out: GI; how it was run: as §1
SW-620 = assay: Growth inhibition of human SW620 cells at 10 uM after 48 hrs by coulter counter analysis; conditions: SW-620, 48 h, read-out: GI; how it was run: as §2
SF-295 = assay: Growth inhibition of human SF295 cells at 10 uM after 48 hrs by coulter counter analysis; conditions: SF-295, 48 h, read-out: GI; how it was run: as §1
SF-539 = assay: Growth inhibition of human SF539 cells at 10 uM after 48 hrs by coulter counter analysis; conditions: SF-539, 48 h, read-out: GI; how it was run: as §1
SNB-75 = assay: Growth inhibition of human SNB75 cells at 10 uM after 48 hrs by coulter counter analysis; conditions: SNB-75, 48 h, read-out: GI; how it was run: as §2
U-251 = assay: Growth inhibition of human U251 cells at 10 uM after 48 hrs by coulter counter analysis; conditions: U-251, 48 h, read-out: GI; how it was run: as §2
M14 = assay: Growth inhibition of human M14 cells at 10 uM after 48 hrs by coulter counter analysis; conditions: M14, 48 h, read-out: GI; how it was run: as §1
SK-MEL-2 = assay: Growth inhibition of human SK-MEL-2 cells at 10 uM after 48 hrs by coulter counter analysis; conditions: SK-MEL-2, 48 h, read-out: GI; how it was run: as §1
SK-MEL-5 = assay: Growth inhibition of human SK-MEL-5 cells at 10 uM after 48 hrs by coulter counter analysis; conditions: SK-MEL-5, 48 h, read-out: GI; how it was run: as §1
UACC-62 = assay: Growth inhibition of human UACC62 cells at 10 uM after 48 hrs by coulter counter analysis; conditions: UACC-62, 48 h, read-out: GI; how it was run: as §2
OVCAR-4 = assay: Growth inhibition of human OVCAR4 cells at 10 uM after 48 hrs by coulter counter analysis; conditions: OVCAR-4, 48 h, read-out: GI; how it was run: as §1
A498 = assay: Growth inhibition of human A498 cells at 10 uM after 48 hrs by coulter counter analysis; conditions: A498, 48 h, read-out: GI; how it was run: as §1
ACHN = assay: Growth inhibition of human ACHN cells at 10 uM after 48 hrs by coulter counter analysis; conditions: read-out: GI; how it was run: as §1
RXF 393 = assay: Growth inhibition of human RXF393 cells at 10 uM after 48 hrs by coulter counter analysis; conditions: RXF 393, 48 h, read-out: GI; how it was run: as §1
UO-31 = assay: Growth inhibition of human UO31 cells at 10 uM after 48 hrs by coulter counter analysis; conditions: UO-31, 48 h, read-out: GI; how it was run: as §2
PC-3 = assay: Growth inhibition of human PC3 cells at 10 uM after 48 hrs by coulter counter analysis; conditions: PC-3, 48 h, read-out: GI; how it was run: as §1
DU-145 = assay: Growth inhibition of human DU145 cells at 10 uM after 48 hrs by coulter counter analysis; conditions: DU-145, 48 h, read-out: GI; how it was run: as §1
MCF7 = assay: Growth inhibition of human MCF7 cells at 10 uM after 48 hrs by coulter counter analysis; conditions: MCF7, 48 h, read-out: GI; how it was run: as §1
T47D = assay: Growth inhibition of human T47D cells at 10 uM after 48 hrs by coulter counter analysis; conditions: read-out: GI; how it was run: as §2
CCRF-CEM = assay: Growth inhibition of human CCRF-CEM cells at 10 uM after 48 hrs by coulter counter analysis; conditions: read-out: GI; how it was run: as §1

Row | Structure (SMILES) | inhibition of growth at 10 µM (HL-60(TB)) | inhibition of growth at 10 µM (K562) | inhibition of growth at 10 µM (MOLT-4) | inhibition of growth at 10 µM (RPMI-8226) | inhibition of growth at 10 µM (SR) | inhibition of growth at 10 µM (A549) | inhibition of growth at 10 µM (HOP-92) | inhibition of growth at 10 µM (NCI-H23) | inhibition of growth at 10 µM (NCI-H322M) | inhibition of growth at 10 µM (NCI-H460) | inhibition of growth at 10 µM (HCC 2998) | inhibition of growth at 10 µM (HCT-116) | inhibition of growth at 10 µM (HCT-15) | inhibition of growth at 10 µM (HT-29) | inhibition of growth at 10 µM (KM12) | inhibition of growth at 10 µM (SW-620) | inhibition of growth at 10 µM (SF-295) | inhibition of growth at 10 µM (SF-539) | inhibition of growth at 10 µM (SNB-75) | inhibition of growth at 10 µM (U-251) | other results
1 | CC(C(=O)Nc1nccs1)N1CCN(c2ccccc2)CC1 (stereo not drawn) | < 10% | < 10% | < 10% | < 10% | < 10% | < 10% | < 10% | < 10% | < 10% | < 10% | < 10% | < 10% | < 10% | < 10% | < 10% | < 10% | < 10% | < 10% | < 10% | < 10% | inhibition of growth at 10 µM (M14): < 10%; inhibition of growth at 10 µM (SK-MEL-2): < 10%; inhibition of growth at 10 µM (SK-MEL-5): < 10%; inhibition of growth at 10 µM (UACC-62): < 10%; inhibition of growth at 10 µM (OVCAR-4): < 10%; inhibition of growth at 10 µM (A498): < 10%; inhibition of growth at 10 µM (ACHN): < 10%; inhibition of growth at 10 µM (RXF 393): < 10%; inhibition of growth at 10 µM (UO-31): < 10%; inhibition of growth at 10 µM (PC-3): < 10%; inhibition of growth at 10 µM (DU-145): < 10%; inhibition of growth at 10 µM (MCF7): < 10%; inhibition of growth at 10 µM (T47D): < 10%; inhibition of growth at 10 µM (CCRF-CEM): < 10%
2 | CCOC(=O)c1sc(NC(=O)CCN2CCOCC2)nc1C | < 10% | < 10% | < 10% | < 10% | < 10% | < 10% | 21.9% | < 10% | < 10% | < 10% | < 10% | < 10% | < 10% | < 10% | < 10% | < 10% | < 10% | < 10% | < 10% | < 10% | inhibition of growth at 10 µM (M14): < 10%; inhibition of growth at 10 µM (SK-MEL-2): < 10%; inhibition of growth at 10 µM (SK-MEL-5): < 10%; inhibition of growth at 10 µM (UACC-62): < 10%; inhibition of growth at 10 µM (OVCAR-4): < 10%; inhibition of growth at 10 µM (A498): < 10%; inhibition of growth at 10 µM (ACHN): < 10%; inhibition of growth at 10 µM (RXF 393): < 10%; inhibition of growth at 10 µM (UO-31): 10.6%; inhibition of growth at 10 µM (PC-3): < 10%; inhibition of growth at 10 µM (DU-145): < 10%; inhibition of growth at 10 µM (MCF7): < 10%; inhibition of growth at 10 µM (T47D): < 10%; inhibition of growth at 10 µM (CCRF-CEM): < 10%
